Here are results for 1 compound from ChEMBL document CHEMBL4043295, “Marbostat-100 Defines a New Class of Potent and Selective Antiinflammatory and Antirheumatic Histone Deacetylase 6 Inhibitors” (J Med Chem, 2018).

The structures appear in SMILES notation. Calls of active or inactive are those of the source. No cut-off for these calls is given here.

The test system of series [1] is Mus musculus. As to the kind of experiment: Antiarthritic activity in DBA/1J mouse collagen-induced arthritis model assessed as reduction in paw thickness at 30 mg/kg, ip administered every morning for 1 week measured during compound dosing. In kind it is functional, organism-based. An outline of the steps:
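Collagen type II-induced arthritis in mice, treated at 30 mg/kg versus vehicle. Clinical arthritis score and paw swelling were followed over time from the start of treatment until the end of the experiment.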

The test system of a further series is PBMC. In words: Induction of apoptosis in human PBMC at 50 to 1000 nM after 24 hrs by Annexin V/propidium iodide staining-based flow cytometric method. In kind it is cell-based. The following applies: 1 µM.
The subject of series [2] is Mus musculus. As to the kind of experiment: Antiarthritic activity in DBA/1J mouse collagen-induced arthritis model assessed as decrease in bone erosion in joints at 30 mg/kg, ip administered every morning for 12 to 14 days. Format: functional, organism-based. The essentials:
(§1)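 Collagen type II-induced arthritis in mice, treated at 30 mg/kg versus vehicle. Arthritic paws were assessed histologically for synovial inflammation, cellular invasion, cartilage degradation and bone erosion.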

In the next series the target is Histone deacetylase 5 (Homo sapiens, UniProt Q9UQL6). As to the kind of experiment: Inhibition of recombinant human C-terminal His-tagged HDAC5 (656 to 1122 residues) expressed in baculovirus-infected insect cells using Boc-Lys(TFA)-AMC as substrate after 60 mins by fluorimeter.
Series [3] deals with T1, Protein deacetylase HDAC6 (Homo sapiens) (UniProt Q9UBN7).
T1 sequence (whole entry): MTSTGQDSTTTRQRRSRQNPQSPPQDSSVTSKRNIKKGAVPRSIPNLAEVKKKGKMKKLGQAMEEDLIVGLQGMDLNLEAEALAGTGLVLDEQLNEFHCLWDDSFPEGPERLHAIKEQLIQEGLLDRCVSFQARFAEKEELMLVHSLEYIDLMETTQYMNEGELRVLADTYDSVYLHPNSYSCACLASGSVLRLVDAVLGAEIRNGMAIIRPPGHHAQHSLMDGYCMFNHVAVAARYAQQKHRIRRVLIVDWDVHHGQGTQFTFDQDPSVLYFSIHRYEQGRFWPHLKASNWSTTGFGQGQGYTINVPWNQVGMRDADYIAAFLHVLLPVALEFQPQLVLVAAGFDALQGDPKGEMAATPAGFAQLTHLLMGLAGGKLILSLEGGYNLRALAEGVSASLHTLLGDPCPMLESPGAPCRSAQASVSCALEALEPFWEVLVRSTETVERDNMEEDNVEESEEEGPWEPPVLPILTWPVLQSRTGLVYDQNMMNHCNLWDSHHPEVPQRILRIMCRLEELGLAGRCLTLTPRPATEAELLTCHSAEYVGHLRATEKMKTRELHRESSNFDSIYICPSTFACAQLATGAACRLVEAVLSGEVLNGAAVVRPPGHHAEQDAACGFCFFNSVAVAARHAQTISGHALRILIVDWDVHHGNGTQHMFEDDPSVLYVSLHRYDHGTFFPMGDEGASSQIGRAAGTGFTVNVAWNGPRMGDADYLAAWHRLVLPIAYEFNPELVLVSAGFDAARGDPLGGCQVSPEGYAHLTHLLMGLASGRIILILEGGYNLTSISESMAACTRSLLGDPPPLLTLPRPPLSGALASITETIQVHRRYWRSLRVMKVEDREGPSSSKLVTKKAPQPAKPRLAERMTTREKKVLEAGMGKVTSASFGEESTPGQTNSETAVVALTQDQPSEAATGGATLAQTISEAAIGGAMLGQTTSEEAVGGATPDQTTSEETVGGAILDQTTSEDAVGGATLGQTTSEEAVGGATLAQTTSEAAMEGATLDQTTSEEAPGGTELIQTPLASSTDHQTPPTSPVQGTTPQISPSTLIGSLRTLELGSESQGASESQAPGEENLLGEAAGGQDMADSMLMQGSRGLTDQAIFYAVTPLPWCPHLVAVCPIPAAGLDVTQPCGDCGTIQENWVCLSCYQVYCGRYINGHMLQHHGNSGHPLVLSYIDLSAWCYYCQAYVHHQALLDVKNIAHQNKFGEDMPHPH
The following applies: 5 to 1000 nM.

Series [4] concerns Mus musculus. As to the kind of experiment: Antiarthritic activity in DBA/1J mouse collagen-induced arthritis model assessed as decrease in histological scores at 30 mg/kg, ip administered every morning for 12 to 14 days measured during compound dosing relative to vehicle-treated control. The arrangement: scale not given: the % may be the effect or the level left. In kind it is functional. The essentials:
as §1

Series [5] can be described thus: Inhibition of class 1 HDAC in human MV4-11 cells assessed as induction of histone hyperacetylation at 50 nM to 10 uM after 24 hrs by Western blot method. Format: cell-based. The conditions noted are these: 0.05 µM. The essentials: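 MV4-11 cells were exposed to the inhibitor, from 5 nM to 10 µM for 24 h or at 50 nM for 10 min to 48 h. Lysates were immunoblotted for acetylated tubulin, acetylated histone H3 and HDAC6. Acetyl-tubulin was quantified by densitometry normalised to HSP90. MS-275 at 5 µM for 24 h was the comparator. Blots are representative of at least two independent experiments.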

The target of another series is T2, Histone deacetylase 8 (Homo sapiens, UniProt Q9BY41).
T2 sequence (Q9BY41 whole entry): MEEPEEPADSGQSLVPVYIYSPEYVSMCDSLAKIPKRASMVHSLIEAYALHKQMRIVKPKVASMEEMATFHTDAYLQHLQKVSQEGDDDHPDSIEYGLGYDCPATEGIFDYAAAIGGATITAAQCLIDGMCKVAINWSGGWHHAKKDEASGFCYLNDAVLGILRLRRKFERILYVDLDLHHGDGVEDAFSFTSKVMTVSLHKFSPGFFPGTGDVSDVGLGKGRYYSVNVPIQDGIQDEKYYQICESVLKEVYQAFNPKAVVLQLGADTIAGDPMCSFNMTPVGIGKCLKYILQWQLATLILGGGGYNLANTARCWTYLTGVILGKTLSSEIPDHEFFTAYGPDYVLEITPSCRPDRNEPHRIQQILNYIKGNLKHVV
In words: Inhibition of recombinant human C-terminal His-tagged HDAC8 (1 to 377 residues) expressed in baculovirus-infected insect cells using RHK(Ac)K(Ac)AMC as substrate after 60 mins by fluorimeter.

Series [6] deals with Mus musculus. In words: Antiarthritic activity in DBA/1J mouse collagen-induced arthritis model assessed as loss of body weight at 30 mg/kg, ip administered every morning for 1 week measured during compound dosing. In kind it is functional, organism-based.
Series [7] relates to Mus musculus. As to the kind of experiment: Antiarthritic activity in DBA/1J mouse collagen-induced arthritis model assessed as decrease in degradation of cartilage at 30 mg/kg, ip administered every morning for 12 to 14 days. Format: functional, organism-based. The essentials: as §1

Chain of Histone deacetylase 5 (Q9UQL6 whole entry, the tested form may be a part): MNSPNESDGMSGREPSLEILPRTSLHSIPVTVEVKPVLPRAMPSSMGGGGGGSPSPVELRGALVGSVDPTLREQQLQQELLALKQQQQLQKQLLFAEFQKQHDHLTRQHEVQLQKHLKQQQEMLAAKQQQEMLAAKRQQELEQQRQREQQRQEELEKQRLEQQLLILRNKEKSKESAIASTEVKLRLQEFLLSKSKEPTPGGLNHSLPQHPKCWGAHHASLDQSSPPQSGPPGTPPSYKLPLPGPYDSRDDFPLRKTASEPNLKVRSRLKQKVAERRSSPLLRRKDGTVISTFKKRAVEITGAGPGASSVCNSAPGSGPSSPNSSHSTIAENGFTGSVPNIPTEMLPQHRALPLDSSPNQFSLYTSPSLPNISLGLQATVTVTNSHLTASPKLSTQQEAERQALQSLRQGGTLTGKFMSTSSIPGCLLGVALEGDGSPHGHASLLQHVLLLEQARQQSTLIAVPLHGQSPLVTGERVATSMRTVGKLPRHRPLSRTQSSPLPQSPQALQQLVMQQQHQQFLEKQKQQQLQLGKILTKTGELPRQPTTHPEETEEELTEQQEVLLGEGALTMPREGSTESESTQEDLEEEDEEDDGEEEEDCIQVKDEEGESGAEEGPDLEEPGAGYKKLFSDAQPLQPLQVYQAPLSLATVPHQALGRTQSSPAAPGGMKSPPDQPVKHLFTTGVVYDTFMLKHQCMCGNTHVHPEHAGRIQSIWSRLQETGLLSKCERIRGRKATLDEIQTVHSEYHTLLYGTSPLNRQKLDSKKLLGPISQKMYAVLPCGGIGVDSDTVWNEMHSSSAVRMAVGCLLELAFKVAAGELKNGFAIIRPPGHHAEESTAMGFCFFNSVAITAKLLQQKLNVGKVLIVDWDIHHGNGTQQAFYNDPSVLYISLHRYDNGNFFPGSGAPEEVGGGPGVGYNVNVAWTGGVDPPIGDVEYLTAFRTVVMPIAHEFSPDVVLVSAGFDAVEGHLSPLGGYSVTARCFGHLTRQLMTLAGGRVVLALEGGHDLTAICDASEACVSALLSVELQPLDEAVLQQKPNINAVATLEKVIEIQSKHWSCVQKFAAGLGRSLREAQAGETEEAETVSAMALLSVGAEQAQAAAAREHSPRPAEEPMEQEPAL

`CN1C(=O)C2CN(Cc3c2c2ccccc2n3Cc2ccc(C(=O)NO)cc2)C1=O` (stereo not given): the outcome in the series with Mus musculus [1], with Mus musculus [2], in the series with Mus musculus [6] and in the series with Mus musculus [7] was Active. For the same compound, the Activity result is reported as “Non-Toxic” with PBMC and 50% in the series on Mus musculus [4]. Further, the Ki at Histone deacetylase 5 stood at 701 nM; on Histone deacetylase 8 it was 173 nM. For the same compound, the inhibition result in series [3] was “Active”. Moreover, the “inhibition (INH)” value in series [5] is listed as “Not Active”.
